Assay results taken from ChEMBL document CHEMBL3351943, “Binding modes of reverse fosmidomycin analogs toward the antimalarial target IspC” (J Med Chem, 2014).

Tests used:
[1] = Inhibition of Plasmodium falciparum IspC using 1-deoxy-D-xylulose 5-phosphate as substrate by photometric analysis
Method in brief: (§1)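 Photometric enzyme assay run per an earlier method. IC50 was fitted by nonlinear regression from eight or more data points. Generally two or three independent determinations were made.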

[2] = test system: Plasmodium falciparum; assay: Antimicrobial activity against chloroquine-sensitive Plasmodium falciparum 3D7 assessed as growth inhibition after 3 days by HRP2-based ELISA; format: functional, organism-based; details: 3D7, 72 h
Method in brief: (§2)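 Parasite growth followed by ELISA for P. falciparum histidine-rich protein 2; values are the mean of two duplicate determinations.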

[3] = target: T1, 1-deoxy-D-xylulose 5-phosphate reductoisomerase (Escherichia coli K-12, UniProt P45568); assay: Inhibition of Escherichia coli M15 recombinant IspC using 1-deoxy-D-xylulose 5-phosphate as substrate by photometric analysis; method in brief: as §1
T1 sequence (P45568 whole entry): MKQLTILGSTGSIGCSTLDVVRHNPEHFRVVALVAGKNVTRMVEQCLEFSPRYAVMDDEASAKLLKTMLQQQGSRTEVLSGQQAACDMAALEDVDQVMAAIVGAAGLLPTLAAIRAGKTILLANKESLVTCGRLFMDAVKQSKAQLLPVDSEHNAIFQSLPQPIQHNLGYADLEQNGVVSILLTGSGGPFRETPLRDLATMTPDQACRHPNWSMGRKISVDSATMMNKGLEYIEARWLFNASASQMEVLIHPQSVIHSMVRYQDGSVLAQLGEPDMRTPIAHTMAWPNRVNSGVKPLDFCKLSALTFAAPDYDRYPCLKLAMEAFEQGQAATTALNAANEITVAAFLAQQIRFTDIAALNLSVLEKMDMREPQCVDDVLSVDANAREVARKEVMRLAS

[4] = test system: Plasmodium falciparum; assay: Antimicrobial activity against multidrug-resistant Plasmodium falciparum FCR3 assessed as growth inhibition after 3 days by HRP2-based ELISA; format: functional, organism-based; details: FCR3, 72 h; method in brief: as §2
[5] = test system: Plasmodium falciparum; assay: Antimicrobial activity against chloroquine-resistant Plasmodium falciparum Dd2 assessed as growth inhibition after 3 days by HRP2-based ELISA; format: functional; details: Dd2, 72 h; method in brief: as §2
[6] = target: T2, 1-deoxy-D-xylulose 5-phosphate reductoisomerase (Mycobacterium tuberculosis, UniProt P9WNS1); assay: Inhibition of Mycobacterium tuberculosis IspC using 1-deoxy-D-xylulose 5-phosphate as substrate by photometric analysis
T2 sequence (P9WNS1 whole entry): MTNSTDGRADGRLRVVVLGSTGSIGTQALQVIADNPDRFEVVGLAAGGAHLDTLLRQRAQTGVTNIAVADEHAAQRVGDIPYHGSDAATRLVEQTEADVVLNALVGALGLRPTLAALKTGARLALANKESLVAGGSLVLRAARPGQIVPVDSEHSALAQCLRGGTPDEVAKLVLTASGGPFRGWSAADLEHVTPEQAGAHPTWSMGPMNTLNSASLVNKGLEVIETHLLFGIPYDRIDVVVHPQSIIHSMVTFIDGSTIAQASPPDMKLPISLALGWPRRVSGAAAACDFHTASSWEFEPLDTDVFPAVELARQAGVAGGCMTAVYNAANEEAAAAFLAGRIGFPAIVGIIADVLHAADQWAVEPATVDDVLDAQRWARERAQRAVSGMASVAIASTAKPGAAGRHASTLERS

SMILES	IC50 [1] [µM]	IC50 [2] [µM]	IC50 [3] [µM]	IC50 [4] [µM]	IC50 [5] [µM]	IC50 [6] [µM]
Cc1ccc(C(CCC(=O)N(C)O)P(=O)(O)O)cc1 (stereo unspecified)	0.01	0.21	0.29	0.38	0.25	–
COc1ccc(C(CCC(=O)N(C)O)P(=O)(O)O)cc1 (stereo unspecified)	0.02	0.1	0.07	0.57	0.3	2
Cc1ccc(C(CCC(=O)NO)P(=O)(O)O)cc1 (stereo unspecified)	0.19	2.6	0.7	–	2.8	11
COc1ccc(C(CCC(=O)NO)P(=O)(O)O)cc1 (stereo unspecified)	0.08	1.7	0.14	–	3.6	15
COc1ccc(C(CCC(=O)N(C)O)P(=O)(O)O)cc1OC (stereo unspecified)	0.06	0.29	0.32	–	1.2	29
COc1ccc(C(CCC(=O)NO)P(=O)(O)O)cc1OC (stereo unspecified)	0.13	6.8	1.5	–	8.1	163
COc1ccc(C(OCC(=O)N(C)O)P(=O)(O)O)cc1 (stereo unspecified)	0.05	0.31	0.45	0.41	1.1	2.8
COc1ccc(C(OCC(=O)NO)P(=O)(O)O)cc1 (stereo unspecified)	2.2	> 50	17	–	–	352
CN(O)C(=O)CCCC(c1ccccc1)P(=O)(O)O (stereo unspecified)	2.1	> 50	4.3	–	–	429
CN(O)C(=O)CCC(NC(=O)c1ccccc1)P(=O)(O)O (stereo unspecified)	9.1	> 50	11	–	–	238
O=C(CCC(NC(=O)c1ccccc1)P(=O)(O)O)NO (stereo unspecified)	> 1000	> 50	741	–	–	> 1000
O=C(CCC(c1ccccc1)P(=O)(O)O)Nc1ccccc1O (stereo unspecified)	> 300	> 50	> 500	–	–	> 500
O=P(O)(O)CCC(c1cccc2ccccc12)P(=O)(O)O (stereo unspecified)	> 300	> 50	> 500	–	–	> 500
